ChEMBL document CHEMBL4665666, “Discovery and characterization of trypanocidal cysteine protease inhibitors from the 'malaria box'” (Eur J Med Chem, 2019)
Calls of active or inactive are those of the source. The calls are words filed in the database; no cut-off is given here.

Assays:
[1] = target: T1, cathepsin B (Rattus norvegicus, UniProt P00787); assay: Inhibition of rat cathepsin B at 1 uM using Z-FR-AMC as substrate preincubated for 5 mins followed by substrate addition and measured after 15 mins by microplate reader based assay relative to control; conditions: probe Z-FR-AMC
[2] = target: T2, cathepsin S (Homo sapiens, UniProt P25774); assay: Inhibition of recombinant human cathepsin S expressed in Escherichia coli at 1 uM using Z-VVR-AMC as substrate preincubated for 10 mins followed by substrate addition and measured after 15 mins by microplate reader based assay relative to control; conditions: probe Z-VVR-AMC, in the assay text read “preincubated for 5 mins” for “preincubated for 10 mins”, time 20 min
In short: (§1)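 Run with or without 5 min compound–enzyme pre-incubation. AMC fluorescence at 380/460 nm over 15 min. Inhibition relative to DMSO (2% final); E64 1 µM as positive control. Two independent experiments, each in triplicate.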

[3] = target: T1, cathepsin B; assay: Inhibition of rat cathepsin B at 1 uM using Z-FR-AMC as substrate measured after 15 mins without preincubation by microplate reader based assay relative to control; conditions: probe Z-FR-AMC
[4] = target: T2, cathepsin S; assay: Inhibition of recombinant human cathepsin S expressed in Escherichia coli at 1 uM using Z-VVR-AMC as substrate and measured after 15 mins without preincubation by microplate reader based assay relative to control; conditions: probe Z-VVR-AMC
[5] = target: Rhodesain (Trypanosoma brucei rhodesiense) (UniProt Q95PM0); assay: Inhibition of recombinant Trypanosoma brucei rhodesain expressed in Pichia pastoris at 0.5 uM using Z-FR-AMC as substrate and measured at 12 sec interval for 5 mins without preincubation by fluorimetric analysis relative to control
In short: (§2)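 Recombinant rhodesain or cruzain (1 nM) in 0.1 M sodium acetate pH 5.5, 0.01% Triton X-100, 1 mM β-mercaptoethanol. Compound at a single concentration, either without or after 10 min enzyme pre-incubation. Z-FR-AMC 2.5 µM, read at 340/440 nm every 12 s for 5 min. Inhibition is relative to DMSO, with E-64 as positive control. Done in duplicate (primary screen) or triplicate.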

[6] = target: Cruzipain (Trypanosoma cruzi) (UniProt P25779); assay: Inhibition of recombinant Trypanosoma cruzi cruzain at 50 uM preincubated for 10 mins in presence of 0.1% Triton X-100 relative to control
In short: (§3)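 To test detergent sensitivity, cruzain was pre-incubated 10 min at room temperature with compound with no Triton X-100, 0.01% or 0.1% Triton X-100. Cleavage of Z-FR-AMC was then followed at pH 5.5 in acetate buffer. Percent inhibition was compared across detergent levels.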

[7] = target: Rhodesain (Trypanosoma brucei rhodesiense) (UniProt Q95PM0); assay: Inhibition of recombinant Trypanosoma brucei rhodesain expressed in Pichia pastoris at 5 uM using Z-FR-AMC as substrate preincubated for 10 mins followed by substrate addition and measured at 12 sec interval for 5 mins by fluorimetric analysis relative to control; conditions: time 15.0 min
In short: as §2, with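 “pre-incubation.” for “pre-incubation. Z-FR-AMC 2.5 µM, read at 340/440 nm every 12 s for 5 min.”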

[8] = system: Trypanosoma cruzi; assay: Trypanocidal activity against Trypanosoma cruzi Y strain trypomastigotes infected in C57BL/6 mouse peritoneal macrophage assessed as reduction in number of trypomastigotes release at 50 uM and measured after day 3 to day 11 post-infection by Neubauer chamber method; format: functional, organism-based; conditions: time 11.0 day
In short: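 Thioglycolate-elicited peritoneal macrophages from female C57BL/6 mice, 2 × 10^5/well, infected 2 h at 37°C with Y strain trypomastigotes at 5:1 (parasite:cell) and washed. They were then held with compound (3.125–50 µM) or IFN-γ 100 ng/mL. Trypomastigotes released into the supernatant were counted in a Neubauer chamber at several days after infection. Three independent experiments, each in triplicate.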

[9] = target: Cruzipain (Trypanosoma cruzi) (UniProt P25779); assay: Inhibition of recombinant Trypanosoma cruzi cruzain at 50 uM preincubated with enzyme for 5 mins followed by substrate addition in absence of BSA relative to control
In short: (§4)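 For BSA sensitivity, compound was held 5 min with BSA (2 mg/mL in 0.001% Triton X-100), then 5 min with 1 nM cruzain, before substrate was added and activity monitored. Parallel runs omitted BSA under otherwise identical conditions.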

[10] = target: Rhodesain (Trypanosoma brucei rhodesiense, UniProt Q95PM0); assay: Inhibition of recombinant Trypanosoma brucei rhodesain expressed in Pichia pastoris using Z-FR-AMC as substrate and measured at 12 sec interval for 5 mins without preincubation by fluorimetric analysis
In short: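 Rhodesain (1 nM) with Z-FR-AMC (2.5 µM) in 0.1 M sodium acetate pH 5.5, 0.01% Triton X-100, 1 mM β-mercaptoethanol, with or without 10 min enzyme-compound pre-incubation. Fluorescence read at 340/440 nm. IC50 by four-parameter nonlinear regression from at least six concentrations in triplicate, with at least two independent runs. Mean ± SEM reported.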

[11] = target: T2, cathepsin S; assay: Inhibition of recombinant human cathepsin S expressed in Escherichia coli at 50 uM using Z-VVR-AMC as substrate preincubated for 10 mins followed by substrate addition and measured after 15 mins by microplate reader based assay relative to control; conditions: probe Z-VVR-AMC, in the assay text read “preincubated for 5 mins” for “preincubated for 10 mins”, time 20 min
In short: as §1

[12] = target: Cruzipain (Trypanosoma cruzi) (UniProt P25779); assay: Inhibition of recombinant Trypanosoma cruzi cruzain at 5 uM using Z-FR-AMC as substrate preincubated for 10 mins followed by substrate addition and measured at 12 sec interval for 5 mins by fluorimetric analysis relative to control; conditions: time 15.0 min
In short: as §2, with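 “pre-incubation.” for “pre-incubation. Z-FR-AMC 2.5 µM, read at 340/440 nm every 12 s for 5 min.”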

[13] = target: Cruzipain (Trypanosoma cruzi) (UniProt P25779); assay: Inhibition of recombinant Trypanosoma cruzi cruzain at 50 uM preincubated with BSA for 5 mins followed by incubation with enzyme for 5 mins followed by substrate addition relative to control; conditions: time 10.0 min
In short: as §4

[14] = target: Cruzipain (Trypanosoma cruzi) (UniProt P25779); assay: Inhibition of recombinant Trypanosoma cruzi cruzain at 10 uM using Z-FR-AMC as substrate and measured at 12 sec interval for 5 mins without preincubation by fluorimetric analysis relative to control
In short: as §2

[15] = target: T2, cathepsin S; assay: Inhibition of recombinant human cathepsin S expressed in Escherichia coli at 50 uM using Z-VVR-AMC as substrate and measured after 15 mins without preincubation by microplate reader based assay relative to control; conditions: probe Z-VVR-AMC
In short: as §1

[16] = target: Cruzipain (Trypanosoma cruzi) (UniProt P25779); assay: Inhibition of recombinant Trypanosoma cruzi cruzain at 5 uM using Z-FR-AMC as substrate and measured at 12 sec interval for 5 mins without preincubation by fluorimetric analysis relative to control
In short: as §2, with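 “pre-incubation.” for “pre-incubation. Z-FR-AMC 2.5 µM, read at 340/440 nm every 12 s for 5 min.”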

[17] = target: Rhodesain (Trypanosoma brucei rhodesiense) (UniProt Q95PM0); assay: Inhibition of recombinant Trypanosoma brucei rhodesain expressed in Pichia pastoris at 100 uM using Z-FR-AMC as substrate preincubated for 10 mins followed by substrate addition and measured at 12 sec interval for 5 mins by fluorimetric analysis relative to control; conditions: time 15.0 min
In short: (§5)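 Run with no pre-incubation or with 10 min enzyme-compound pre-incubation. Fluorescence read at 340/440 nm. Concentration was set by solubility under assay conditions. Inhibition is against DMSO, with E-64 as positive control; triplicate.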

[18] = target: Cruzipain (Trypanosoma cruzi) (UniProt P25779); assay: Inhibition of recombinant Trypanosoma cruzi cruzain at 50 uM preincubated for 10 mins in presence of 0.01% Triton X-100 relative to control
In short: as §3

[19] = target: Cruzipain (Trypanosoma cruzi) (UniProt P25779); assay: Inhibition of recombinant Trypanosoma cruzi cruzain at 100 uM using Z-FR-AMC as substrate and measured at 12 sec interval for 5 mins without preincubation by fluorimetric analysis relative to control
In short: as §2

[20] = target: Rhodesain (Trypanosoma brucei rhodesiense) (UniProt Q95PM0); assay: Inhibition of recombinant Trypanosoma brucei rhodesain expressed in Pichia pastoris at 10 uM using Z-FR-AMC as substrate and measured at 12 sec interval for 5 mins without preincubation by fluorimetric analysis relative to control
In short: as §2

[21] = target: Cruzipain (Trypanosoma cruzi) (UniProt P25779); assay: Inhibition of recombinant Trypanosoma cruzi cruzain at 100 uM using Z-FR-AMC as substrate preincubated for 10 mins followed by substrate addition and measured at 12 sec interval for 5 mins by fluorimetric analysis relative to control; conditions: time 15.0 min
In short: as §2

[22] = target: Cruzipain (Trypanosoma cruzi) (UniProt P25779); assay: Inhibition of recombinant Trypanosoma cruzi cruzain at 50 uM preincubated for 10 mins in absence of Triton X-100 relative to control
In short: as §3

[23] = target: T1, cathepsin B; assay: Inhibition of rat cathepsin B at 50 uM using Z-FR-AMC as substrate preincubated for 5 mins followed by substrate addition and measured after 15 mins by microplate reader based assay relative to control; conditions: probe Z-FR-AMC
[24] = target: T3, Cruzipain (Trypanosoma cruzi, UniProt P25779); assay: Competitive inhibition of recombinant Trypanosoma cruzi cruzain by Lineweaver-Burk plot analysis
In short: (§6)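 Cruzain (recombinant, 1 nM) in 0.1 M sodium acetate pH 5.5 with 0.01% Triton X-100 and 1 mM β-mercaptoethanol; Z-FR-AMC 2.5 µM, read at 340/440 nm every 12 s for 5 min, with or without 10 min enzyme–compound pre-incubation. […] For mechanism and Ki, 0.3–20.0 µM substrate and five inhibitor levels were used, with Lineweaver-Burk plots.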

[25] = target: Rhodesain (Trypanosoma brucei rhodesiense) (UniProt Q95PM0); assay: Inhibition of recombinant Trypanosoma brucei rhodesain expressed in Pichia pastoris at 5 uM using Z-FR-AMC as substrate and measured at 12 sec interval for 5 mins without preincubation by fluorimetric analysis relative to control
In short: as §2, with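 “pre-incubation.” for “pre-incubation. Z-FR-AMC 2.5 µM, read at 340/440 nm every 12 s for 5 min.”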

[26] = target: Cruzipain (Trypanosoma cruzi) (UniProt P25779); assay: Inhibition of recombinant Trypanosoma cruzi cruzain at 10 uM using Z-FR-AMC as substrate preincubated for 10 mins followed by substrate addition and measured at 12 sec interval for 5 mins by fluorimetric analysis relative to control; conditions: time 15.0 min
In short: as §2

[27] = target: Rhodesain (Trypanosoma brucei rhodesiense) (UniProt Q95PM0); assay: Inhibition of recombinant Trypanosoma brucei rhodesain expressed in Pichia pastoris at 100 uM using Z-FR-AMC as substrate and measured at 12 sec interval for 5 mins without preincubation by fluorimetric analysis relative to control
In short: as §5

[28] = target: T1, cathepsin B; assay: Inhibition of rat cathepsin B at 50 uM using Z-FR-AMC as substrate measured after 15 mins without preincubation by microplate reader based assay relative to control; conditions: probe Z-FR-AMC
In short: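 Rat cathepsin B (20 nM) at 25°C in 100 mM sodium phosphate, 100 mM NaCl, 1 mM EDTA, 1 mM DTT, 0.01% CHAPS. Compound pre-incubated 0 or 5 min with enzyme; Z-FR-AMC 50 µM, ex 380/em 440 nm, monitored 15 min. Inhibition is versus 2% DMSO, with 1 µM E64 control. Two independent experiments in triplicate.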

[29] = target: Rhodesain (Trypanosoma brucei rhodesiense) (UniProt Q95PM0); assay: Inhibition of recombinant Trypanosoma brucei rhodesain expressed in Pichia pastoris at 10 uM using Z-FR-AMC as substrate preincubated for 10 mins followed by substrate addition and measured at 12 sec interval for 5 mins by fluorimetric analysis relative to control; conditions: time 15.0 min
In short: as §2

[30] = target: T3, Cruzipain; assay: Inhibition of recombinant Trypanosoma cruzi cruzain using Z-FR-AMC as substrate and measured at 12 sec interval for 5 mins without preincubation by fluorimetric analysis
In short: as §6

Sequence of Rhodesain (Trypanosoma brucei rhodesiense) (Q95PM0 1-450): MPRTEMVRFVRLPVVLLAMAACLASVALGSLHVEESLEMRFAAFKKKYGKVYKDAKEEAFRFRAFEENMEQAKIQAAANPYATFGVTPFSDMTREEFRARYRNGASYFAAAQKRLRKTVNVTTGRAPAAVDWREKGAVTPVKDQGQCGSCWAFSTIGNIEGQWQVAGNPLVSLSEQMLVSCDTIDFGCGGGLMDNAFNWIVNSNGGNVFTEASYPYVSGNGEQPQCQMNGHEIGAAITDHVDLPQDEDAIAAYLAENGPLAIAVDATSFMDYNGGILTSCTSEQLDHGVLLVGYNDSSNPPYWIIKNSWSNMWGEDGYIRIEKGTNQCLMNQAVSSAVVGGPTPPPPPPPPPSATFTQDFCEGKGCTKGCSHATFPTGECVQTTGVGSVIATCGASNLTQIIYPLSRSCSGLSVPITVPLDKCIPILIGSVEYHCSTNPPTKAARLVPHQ
Sequence of Cruzipain (Trypanosoma cruzi) (P25779 123-467 limits assumed): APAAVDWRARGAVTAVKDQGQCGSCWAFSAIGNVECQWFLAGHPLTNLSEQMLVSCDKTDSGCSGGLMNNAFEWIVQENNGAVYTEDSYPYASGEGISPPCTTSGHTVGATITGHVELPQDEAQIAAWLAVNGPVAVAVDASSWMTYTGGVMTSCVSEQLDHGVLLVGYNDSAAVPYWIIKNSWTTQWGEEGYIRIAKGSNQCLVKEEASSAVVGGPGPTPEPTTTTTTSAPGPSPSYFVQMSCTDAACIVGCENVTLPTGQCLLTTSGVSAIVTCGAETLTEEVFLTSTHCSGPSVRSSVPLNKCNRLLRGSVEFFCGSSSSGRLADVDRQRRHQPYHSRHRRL
T2 sequence (P25774 whole entry): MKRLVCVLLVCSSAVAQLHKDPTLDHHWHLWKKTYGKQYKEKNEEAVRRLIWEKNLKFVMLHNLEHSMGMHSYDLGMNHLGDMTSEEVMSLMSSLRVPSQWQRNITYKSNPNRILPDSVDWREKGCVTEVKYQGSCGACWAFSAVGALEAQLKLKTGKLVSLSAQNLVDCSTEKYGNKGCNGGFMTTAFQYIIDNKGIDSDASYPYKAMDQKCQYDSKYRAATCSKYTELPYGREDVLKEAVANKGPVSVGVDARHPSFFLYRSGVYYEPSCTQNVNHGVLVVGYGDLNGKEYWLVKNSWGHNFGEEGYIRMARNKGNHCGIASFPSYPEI
T1 sequence (P00787 whole entry): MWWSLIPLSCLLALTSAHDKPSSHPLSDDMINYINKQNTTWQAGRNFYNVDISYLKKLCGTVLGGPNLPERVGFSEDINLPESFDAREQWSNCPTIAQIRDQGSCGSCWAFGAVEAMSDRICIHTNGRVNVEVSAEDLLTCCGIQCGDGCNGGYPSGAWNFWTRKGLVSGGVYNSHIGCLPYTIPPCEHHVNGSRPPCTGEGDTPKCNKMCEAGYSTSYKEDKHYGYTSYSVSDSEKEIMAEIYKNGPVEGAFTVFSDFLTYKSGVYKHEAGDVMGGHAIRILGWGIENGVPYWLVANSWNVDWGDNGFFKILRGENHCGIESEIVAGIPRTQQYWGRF
T3 sequence (P25779 whole entry): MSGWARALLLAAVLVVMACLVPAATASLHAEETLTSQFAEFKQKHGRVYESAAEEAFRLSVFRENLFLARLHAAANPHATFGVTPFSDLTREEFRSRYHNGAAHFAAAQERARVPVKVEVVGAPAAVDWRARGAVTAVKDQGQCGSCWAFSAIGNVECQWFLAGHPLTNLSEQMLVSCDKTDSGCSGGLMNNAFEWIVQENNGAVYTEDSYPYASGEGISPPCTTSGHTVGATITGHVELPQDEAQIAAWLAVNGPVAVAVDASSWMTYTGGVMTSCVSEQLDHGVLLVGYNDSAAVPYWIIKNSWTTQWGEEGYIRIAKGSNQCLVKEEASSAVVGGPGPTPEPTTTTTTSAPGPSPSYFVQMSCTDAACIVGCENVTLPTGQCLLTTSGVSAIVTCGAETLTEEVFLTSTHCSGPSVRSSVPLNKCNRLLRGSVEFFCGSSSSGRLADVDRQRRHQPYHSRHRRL
Sequence of Rhodesain (Q95PM0 whole entry): as the sequence (Q95PM0 1-450) above

`CC(C)C[C@H](NC(=O)[C@H]1O[C@@H]1C(=O)O)C(=O)NCCCCN=C(N)N` [E-64] gave an inhibition at 0.25 h, 1 µM [1] of 100%, an inhibition at 0.25 h, 1 µM [2] of 99.9% and an inhibition at 0.25 h, 1 µM [3] of 99.1%. For the same compound, the inhibition at 0.25 h, 1 µM [4] was 99.9% and the inhibition [5] was 36%.
With `c1ccc(CNc2nc(Nc3ccccc3)nc3ccccc23)cc1` the inhibition [6] was 28.1%, the inhibition [7] was 82.8% and the Activity [8] was “Active”. It also gave an inhibition [9] of 70.2%, an IC50 [10] of 30 µM and an inhibition at 0.25 h, 50 µM [11] of 4.5%. It also gave an inhibition [12] of 82.3%, an inhibition [13] of 64.4% and an inhibition [14] of 62%. For the same compound, the inhibition at 0.25 h, 50 µM [15] was 14.8%, the inhibition [16] was 70.8% and the inhibition [17] was 94%. The inhibition [18] was 89.8%, the inhibition [19] was 91% and the inhibition [20] was 14%. The inhibition [21] was 90%, the inhibition [22] was 82.4% and the inhibition at 0.25 h, 50 µM [23] was 27.5%. For the same compound, the Ki [24] was 1400 nM, the inhibition [25] was 67.1% and the inhibition [26] was 57%. For the same compound, the inhibition [27] was 85%, the inhibition at 0.25 h, 50 µM [28] was 28.6% and the inhibition [29] was 9%. It also gave an IC50 [30] of 9 µM.
